Source: PubChem
An excerpt weighted towards active compounds, which were near 3.1% of everything screened.
OX1R antag-1: antagonists of human orexin 1 receptor (OX1R) | OX1R-expressing cells, FRET antagonist read-out | actives 1.8% (n = 330,000) | inhibition, % at 6.6 µM; in the data active means inhibition mostly above about 38%, no sharp cut-off; inactive means mostly below about 40%;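 further: 0% = agonist challenge alone and 100% = reference antagonist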
GPR7 antag: blocks human GPR7 receptor signaling | actives 1.1% (n = 290,000) | inhibition, % at 4.4 µM | P48145 | GPR7-expressing cells, fluorescence antagonist assay; in the data active means inhibition above about 16%, passing the limit was not always enough;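 further: cells stimulated with the agonist NPW; 0% = agonist with vehicle and 100% = vehicle without agonist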
Target sequence (P48145 whole entry, looked up): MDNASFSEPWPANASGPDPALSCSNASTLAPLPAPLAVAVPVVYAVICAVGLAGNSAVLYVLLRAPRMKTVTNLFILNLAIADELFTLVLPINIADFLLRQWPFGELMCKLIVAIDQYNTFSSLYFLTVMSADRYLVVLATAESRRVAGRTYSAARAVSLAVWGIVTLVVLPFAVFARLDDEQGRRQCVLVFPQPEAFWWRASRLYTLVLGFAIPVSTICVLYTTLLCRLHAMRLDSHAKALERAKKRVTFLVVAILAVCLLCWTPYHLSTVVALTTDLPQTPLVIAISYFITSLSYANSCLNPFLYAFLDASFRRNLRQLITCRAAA
OX1R antag-2: blocks the human orexin 1 receptor | O43613 | CHO/OX1R cells, Fluo-8 calcium fluorescence, orexin A | inhibition, % at 5 µM | actives 0.43% (n = 330,000);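 active means inhibition above its plate's threshold, mean inhibition of all tested compounds on the plate plus 3 SD, cut at about 37% in these data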;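 further: 0% = orexin A challenge wells and 100% = SB-334867-A antagonist wells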
GalR3 antagonist: antagonists of human GalR3; O60755; inhibition, % at 3 µM; AID 651719; actives 0.44% (n = 360,000); HEK293 GalR3-CNG cAMP membrane potential fluorescence; galR3 body fused to GalR1 C-terminus;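 active means inhibition above the screen-wide average plus 3 SD, cut at about 13% in these data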;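 further: forskolin and galanin both at EC90 stimulate the cells; cAMP rise reported by CNG channel membrane potential dye signal; 0% = forskolin plus galanin with DMSO and 100% = forskolin alone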
Target sequence (O60755 1-299 limits assumed): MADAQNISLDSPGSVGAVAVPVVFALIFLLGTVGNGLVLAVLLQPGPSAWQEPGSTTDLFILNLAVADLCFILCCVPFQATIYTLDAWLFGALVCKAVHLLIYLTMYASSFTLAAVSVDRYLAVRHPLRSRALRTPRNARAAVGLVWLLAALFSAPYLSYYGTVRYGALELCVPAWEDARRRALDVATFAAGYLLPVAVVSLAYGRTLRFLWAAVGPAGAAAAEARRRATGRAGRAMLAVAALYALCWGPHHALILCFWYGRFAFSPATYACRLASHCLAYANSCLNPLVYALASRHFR
CHO parental Ca: counter-screen for OX1R antagonists: effect in parental CHO cells. parental CHO-K1, ATP-induced calcium, Fluo-8 fluorescence. inhibition, % at 5.6 µM. actives 0.63% (n = 330,000);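 active means inhibition above that plate's mean sample inhibition plus 3 SD, cut at about 26% in these data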;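 further: 0% = ATP-challenged DMSO wells and 100% = DMSO wells without ATP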
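test system = CHO parental line | reagent = ATP stimulus | measured by = intracellular calcium via Fluo-8 no-wash fluorescent dye | control set = ATP and no-ATP DMSO wells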
GPR7 antag cf: human GPR7 antagonism, confirmation assay. shares compounds with GPR7 antag. GPR7-expressing cells, calcium fluorescence antagonist mode. inhibition, % at 4.4 µM. actives 52% (n = 2,400); in the data active means inhibition above about 24%;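 further: stimulated with the GPR7 agonist NPW; 0% = agonist plus vehicle and 100% = vehicle alone without agonist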
MCHR1 antagonist: antagonizes human MCHR1, a GPR7 antagonist counter-screen; shares compounds with GPR7 antag; MCHR1-expressing cells, fluorescence antagonist assay; inhibition, % at 4.4 µM; actives 62% (n = 2,400); in the data active means inhibition above about 22%;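 further: 0% = vehicle with agonist and 100% = vehicle without agonist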
* marks the source's active call; other numbers are inactive results; . = not tested or not shown.

SMILES | OX1R antag-1 | GPR7 antag | OX1R antag-2 | GalR3 antagonist | CHO parental Ca | GPR7 antag cf | MCHR1 antagonist
COc1ccc(C(=O)NCC(=O)N2CCN(C(=O)c3ccco3)CC2)cc1[N+](=O)[O-] | 17 | . | 2 | -6 | -6 | . | .
COc1ccccc1/C=C/C(=O)NNC(=O)c1cccs1 | 27 | 30* | 4 | -6 | -6 | -3 | 4
CCN(CC)CCNC(=O)c1ccc(NC(=O)c2cn(-c3ccc(F)cc3)nc2-c2cccc(OC)c2)cc1 | 15 | 15 | -19 | -3 | 2 | . | .
Cc1ccccc1NC(=O)CSc1nnc(-c2ccccc2)n1-c1ccccc1 | 26 | 6 | -35 | -5 | -20 | . | .
COc1ccccc1NC(=O)CSc1nc2ccccc2n1C(C)=O | 16 | 21* | -22 | -5 | -17 | -6 | 17
COc1ccc(Br)cc1C1NC(=O)NC(C)=C1C(=O)N(C)C (centres undefined) | 2 | 23* | -12 | -5 | -5 | 5 | 4
CC(C)[C@H](NC(N)=O)C(=O)Nc1ccc(F)c(Cl)c1 | 12 | 22* | 4 | -1 | -11 | 3 | 14
O=C(Nc1cccnc1)c1ccc(COc2cc(Cl)ccc2Cl)o1 | 35 | 23 | 0 | -5 | -10 | . | .
Cc1ccc(-c2csc3ncnc(N4CCN(C(=O)c5ccccc5)CC4)c23)cc1 | 26 | 29* | -22 | -6 | -36 | 36* | 53*
CCCCc1c(-c2ccccc2OC)ncn1Cc1cccc(-c2ccccc2)c1 | . | . | . | -2 | . | . | .
NC(=O)c1c(N)sc2c1CCCC2 | 18 | 23* | -17 | 6 | 5 | 1 | 17
CCN(CC)C(=O)c1[nH]cnc1C(=O)NC1CCN(C(=O)OC(C)(C)C)CC1 | 11 | . | -5 | -5 | -9 | . | .
Cc1ccc(C)c(CN2CCC(CNC(=O)Nc3ccc(C)c(C)c3)CC2)c1 | -8 | 36* | -21 | -5 | -13 | 17 | 25*
CC(=O)c1ccc(N=Nc2c(C)[nH][nH]c2=O)cc1 | 43 | . | -11 | 0 | -29 | . | .
CCOc1cc(CNC(C)(C)CO)cc(Br)c1OCc1ccc(Cl)cc1Cl | 8 | 46* | 15 | -7 | 18 | 67* | 78*
Cc1cccn2cc(-c3cc4ccccc4oc3=O)nc12 | 10 | -6 | 1 | -1 | 1 | . | .
OCCNCc1ccc(OCc2ccc(Cl)cc2Cl)cc1 | 2 | 31* | 0 | -4 | 3 | 40* | 43*
CC(C)C(=O)NC(c1ccc([N+](=O)[O-])cc1)c1c(O)ccc2ccccc12 (centres undefined) | 27 | -4 | 5 | -7 | 18 | . | .
O=C(NC1=NCCS1)c1ccc(Cl)cc1 | 15 | 10 | 2 | -7 | 2 | . | .
COc1ccccc1C(=O)N/C(=C\c1ccc2c(c1)OCO2)C(=O)NCCc1nc2ccccc2[nH]1 | 17 | 3 | -28 | -6 | -21 | . | .
CN1CCN(C2=CC3=CC(=C(C#N)C#N)CCC3CC2)CC1 (centres undefined) | . | 59* | . | . | . | 76* | 90*
COc1ccc2[nH]c3c(NCc4ccco4)ncnc3c2c1 | 24 | -8 | -17 | . | -10 | . | .
Nc1nc(N)nc(-c2ccccc2)n1 | 6 | -3 | 0 | -4 | -7 | . | .
Nc1nc(N)nc(-c2ccccc2-c2nc(N)nc(N)n2)n1 | 9 | 14 | -5 | -6 | -10 | -13 | -7
CCN(c1ccccc1)S(=O)(=O)c1ccc(F)cc1 | 5 | -19 | -1 | -6 | -10 | . | .
SMILES | OX1R antag-1 | GPR7 antag | OX1R antag-2 | GalR3 antagonist | CHO parental Ca | GPR7 antag cf | MCHR1 antagonist
CCOC(=O)C1(CCCc2ccccc2)CCN(C2CCSCC2)CC1 | . | 43* | . | -7 | . | 50* | 33*
O=C(COc1ccc(Cl)cc1)NCCNc1ccc([N+](=O)[O-])cc1 | 10 | 52* | -28 | -11 | -11 | 49* | 51*
CCc1ccc(Nc2n[n+](-c3ccccc3)c(-c3ccc(OCc4ccccc4)cc3)s2)cc1 | 14 | 68* | -8 | -2 | 3 | 53* | 59*
O=S(=O)(c1ccc(NC(=S)NC23CC4CC(CC(C4)C2)C3)cc1)N1CCCCC1 | . | . | . | -6 | . | . | .
Cc1ccc(C)c(N2CCN(CCCNC(=O)CCC(=O)N3CCOc4ccc(Cl)cc43)CC2)c1 | -4 | 29* | -8 | -12 | -12 | 50* | 79*
CCN(CC(=O)Nc1c(F)cccc1F)C(=O)CSC(=S)N1CCCC1 | 1 | . | -23 | -5 | -16 | . | .
CCN(CC)c1nc(Nc2ccccc2)nc(Oc2ccc(=O)n(C)n2)n1 | 7 | 23* | -24 | -3 | -15 | -12 | -19
CCn1c(SCCOc2ccc(Cl)cc2)nnc1-c1cccs1 | 17 | 29* | -18 | -2 | -20 | 9 | 31*
CC1(C(=O)N/N=C/c2c(F)c(F)c(F)c(F)c2F)CC1(Cl)Cl (centres undefined) | 14 | . | -7 | -7 | -23 | . | .
N/N=C(/Cc1nc2ccccc2[nH]1)c1ccc([N+](=O)[O-])cc1 | 28 | 36* | 9 | -7 | 0 | 2 | 21
CCc1ccc(C(C)NC(=S)NCc2ccc(F)cc2)cc1 (centres undefined) | 15 | 31* | 0 | -6 | 14 | 43* | 75*
Nc1ccc(NC(=O)c2ccco2)c(Cl)c1 | 6 | -5 | -3 | -2 | 2 | . | .
COc1cc(/C=N/n2cnnc2)ccc1OCCOc1ccccc1 | 25 | -15 | -2 | 5 | 0 | . | .
Cc1nc2cc(NC(=O)c3ccc(S(=O)(=O)N(C)c4ccccc4)cc3)ccc2o1 | 16 | 45* | 14 | 10 | 21 | 63* | 81*
N#C/C(=C\c1c(Oc2ccccc2Cl)nc2ccccn2c1=O)C(=O)NC1CCS(=O)(=O)C1 (centres undefined) | 21 | -3 | -1 | -5 | -5 | . | .
CCc1ccc(Nc2n[n+](-c3ccccc3)c(-c3ccc(N(CC)CC)cc3)s2)cc1 | 25 | 62* | 29 | -2 | 45* | 88* | 83*
COc1ccccc1CNCC(O)(c1ccc(Cl)cc1)c1ccc(Cl)cc1 | 9 | 28* | -29 | -3 | -30 | 47* | 33*
O=C(NCCCN1CCN(Cc2ccccc2)CC1)C1CCN(S(=O)(=O)N2CCC3(CC2)OCCO3)CC1 | 28 | -3 | -6 | 0 | -5 | . | .
